Assay results as given in ChEMBL document CHEMBL5661968, “Antitumor activity of ZSTK474, a new phosphatidylinositol 3-kinase inhibitor” (J Natl Cancer Inst, 2006).
Activity calls are given as the source filed them. The calls are words filed in the database; no cut-off is given here.

Legend:
[1] = Growth inhibition of human BSY1 cells measured after 48 hrs by sulforhodamine B assay; format: functional; settings: BSY-1
Summary of the method: (§1)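 JFCR39 panel lines were grown in RPMI 1640 with 5% FBS, penicillin and streptomycin at 37 °C in 5% CO2. After 48 h of drug exposure, total cellular protein was measured by sulforhodamine B staining. GI50 was calculated by a previously described method.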

MCF7 = assay: Growth inhibition of human MCF7 cells measured after 48 hrs by sulforhodamine B assay; format: functional; summary of the method: as §1
SF-268 = assay: Growth inhibition of human SF-268 cells measured after 48 hrs by sulforhodamine B assay; format: functional; summary of the method: as §1
SF-539 = assay: Growth inhibition of human SF-539 cells measured after 48 hrs by sulforhodamine B assay; format: functional; summary of the method: as §1
HCC 2998 = assay: Growth inhibition of human HCC 2998 cells measured after 48 hrs by sulforhodamine B assay; format: functional; summary of the method: as §1
NCI-H23 = assay: Growth inhibition of human NCI-H23 cells measured after 48 hrs by sulforhodamine B assay; format: functional; summary of the method: as §1
DMS-273 = assay: Growth inhibition of human DMS-273 cells measured after 48 hrs by sulforhodamine B assay; format: functional; summary of the method: as §1
DMS-114 = assay: Growth inhibition of human DMS-114 cells measured after 48 hrs by sulforhodamine B assay; format: functional; summary of the method: as §1
LOX IMVI = assay: Growth inhibition of human LOX IMVI cells measured after 48 hrs by sulforhodamine B assay; format: functional; summary of the method: as §1
OVCAR-4 = assay: Growth inhibition of human OVCAR-4 cells measured after 48 hrs by sulforhodamine B assay; format: functional; summary of the method: as §1
OVCAR-8 = assay: Growth inhibition of human OVCAR-8 cells measured after 48 hrs by sulforhodamine B assay; format: functional; summary of the method: as §1
St-4 = assay: Growth inhibition of human St-4 cells measured after 48 hrs by sulforhodamine B assay; format: functional; summary of the method: as §1
MKN-7 = assay: Growth inhibition of human MKN-7 cells measured after 48 hrs by sulforhodamine B assay; format: functional; summary of the method: as §1
PC-3 = assay: Growth inhibition of human PC-3 cells measured after 48 hrs by sulforhodamine B assay; format: functional; summary of the method: as §1
OVCAR-3 = assay: Induction of apoptosis in human OVCAR-3 cells assessed as increase in apoptotic cells at 10 uM measured after 48 hrs by propidium iodide staining based flow cytometric analysis; format: functional, cell-based
Summary of the method: (§2)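 Cells harvested, washed in ice-cold PBS, fixed in 70% ethanol, washed twice in ice-cold PBS, treated with RNase A (500 μg/mL) at 37 °C for 1 h, stained with propidium iodide (25 μg/mL); DNA content read by flow cytometry.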

A549 [2] = assay: Induction of apoptosis in human A549 cells assessed as increase in apoptotic cells at 10 uM measured after 48 hrs by propidium iodide staining based flow cytometric analysis; format: functional, cell-based; summary of the method: as §2
A549 [3] = assay: Inhibition of AKT in human A549 cells at 0.5 uM measured after 5 mins by Western blotting analysis; format: cell-based
[4] = molecular target: Forkhead box protein O3 (Homo sapiens) (UniProt O43524); assay: Inhibition of FKHRL1 phosphorylation in Thr-32 residue human A549 cells measured after 3 hrs by immunoblotting analysis; format: cell-based; settings: dose <= 2.0 µM
Chain of Forkhead box protein O3 (Homo sapiens) (O43524 whole entry): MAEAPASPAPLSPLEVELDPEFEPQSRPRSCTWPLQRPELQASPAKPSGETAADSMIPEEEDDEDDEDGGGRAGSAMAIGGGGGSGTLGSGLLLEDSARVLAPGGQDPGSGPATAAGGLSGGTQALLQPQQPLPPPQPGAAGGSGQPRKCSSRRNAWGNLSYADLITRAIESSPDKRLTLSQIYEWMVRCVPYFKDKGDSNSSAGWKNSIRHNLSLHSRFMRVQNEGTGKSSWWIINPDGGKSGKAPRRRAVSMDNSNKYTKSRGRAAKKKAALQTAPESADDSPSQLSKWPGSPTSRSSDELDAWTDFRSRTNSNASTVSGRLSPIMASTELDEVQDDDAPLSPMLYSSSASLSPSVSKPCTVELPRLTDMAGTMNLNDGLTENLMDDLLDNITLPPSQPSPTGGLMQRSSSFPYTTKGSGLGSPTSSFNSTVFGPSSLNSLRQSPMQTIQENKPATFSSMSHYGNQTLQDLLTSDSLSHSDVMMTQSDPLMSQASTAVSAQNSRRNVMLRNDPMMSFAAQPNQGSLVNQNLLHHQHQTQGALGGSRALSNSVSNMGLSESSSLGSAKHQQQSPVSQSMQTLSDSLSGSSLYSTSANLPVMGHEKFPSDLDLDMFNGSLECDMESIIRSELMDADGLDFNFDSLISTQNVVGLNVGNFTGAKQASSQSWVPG
Summary of the method: (§3)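 A549 cells treated over 0 to 2.0 μM; lysed in 10 mM Tris–HCl pH 7.4, 50 mM NaCl, NaF, pyrophosphate, vanadate, EDTA, protease inhibitors, 0.5% NP-40, 0.1% SDS; proteins resolved by SDS-PAGE, blotted to PVDF, probed with phospho-specific antibodies, HRP secondary, ECL detection.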

[5] = molecular target: Forkhead box protein O1 (Homo sapiens) (UniProt Q12778); assay: Inhibition of FKHR phosphorylation at Thr-24 residue in human A549 cells measured after 3 hrs by immunoblotting analysis; format: cell-based; settings: dose <= 2.0 µM; summary of the method: as §3
Chain of Forkhead box protein O1 (Homo sapiens) (Q12778 whole entry): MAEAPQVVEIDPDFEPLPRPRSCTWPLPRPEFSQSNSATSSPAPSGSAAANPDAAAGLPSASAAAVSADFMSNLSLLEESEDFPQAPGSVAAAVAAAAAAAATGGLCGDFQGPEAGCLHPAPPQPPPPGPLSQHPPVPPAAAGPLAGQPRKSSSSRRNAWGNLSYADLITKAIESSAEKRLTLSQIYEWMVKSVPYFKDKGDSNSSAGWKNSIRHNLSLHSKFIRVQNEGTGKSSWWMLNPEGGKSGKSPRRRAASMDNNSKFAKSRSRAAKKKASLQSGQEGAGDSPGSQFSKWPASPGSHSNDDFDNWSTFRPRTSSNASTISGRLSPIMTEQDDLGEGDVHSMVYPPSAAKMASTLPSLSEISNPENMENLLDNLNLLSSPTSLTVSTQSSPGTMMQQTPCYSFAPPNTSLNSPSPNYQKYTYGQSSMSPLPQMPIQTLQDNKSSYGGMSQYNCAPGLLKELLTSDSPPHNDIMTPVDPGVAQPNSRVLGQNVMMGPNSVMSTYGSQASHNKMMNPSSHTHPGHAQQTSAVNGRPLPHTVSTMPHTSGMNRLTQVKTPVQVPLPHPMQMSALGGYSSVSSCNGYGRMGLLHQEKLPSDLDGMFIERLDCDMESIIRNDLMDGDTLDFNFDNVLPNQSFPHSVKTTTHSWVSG

[6] = molecular target: Ribosomal protein S6 kinase beta-1 (Homo sapiens) (UniProt P23443); assay: Inhibition of p70S6K phosphorylation at Thr-389 residue in human A549 cells measured after 3 hrs by immunoblotting analysis; format: cell-based; settings: dose <= 2.0 µM; summary of the method: as §3
Chain of Ribosomal protein S6 kinase beta-1 (Homo sapiens) (P23443 whole entry, looked up): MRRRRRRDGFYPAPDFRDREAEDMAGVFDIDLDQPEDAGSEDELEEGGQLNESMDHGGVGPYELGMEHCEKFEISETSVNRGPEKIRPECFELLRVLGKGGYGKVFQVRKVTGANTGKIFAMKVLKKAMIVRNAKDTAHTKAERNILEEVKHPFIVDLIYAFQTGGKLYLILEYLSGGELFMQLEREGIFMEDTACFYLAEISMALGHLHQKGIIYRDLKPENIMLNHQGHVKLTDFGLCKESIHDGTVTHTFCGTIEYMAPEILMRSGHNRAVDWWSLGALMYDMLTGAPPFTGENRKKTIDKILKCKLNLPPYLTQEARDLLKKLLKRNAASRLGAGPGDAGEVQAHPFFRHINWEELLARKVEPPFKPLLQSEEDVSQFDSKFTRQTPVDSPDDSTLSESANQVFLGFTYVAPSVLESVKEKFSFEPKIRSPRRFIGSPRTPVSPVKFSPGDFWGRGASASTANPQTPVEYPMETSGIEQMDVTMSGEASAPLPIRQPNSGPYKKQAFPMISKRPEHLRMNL

A549 [7] = assay: Downregulation of cyclin D1 expression in human A549 cells measured after 3 hrs by immunoblotting analysis; format: functional, cell-based; settings: dose <= 2.0 µM
Summary of the method: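 A549 cells were lysed in Tris-HCl pH 7.4 buffer with NaF, pyrophosphate, Na3VO4, EDTA, aprotinin, PMSF, 0.5% NP-40 and 0.1% SDS. Lysates were run on SDS-PAGE and blotted to PVDF. Blots were probed with rabbit anti-cyclin D1 polyclonal (1:200), then HRP anti-rabbit IgG, and detected by ECL chemiluminescence.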

A549 [8] = assay: Antitumor activity against human A549 cells xenografted in nude mouse assessed as inhibition of tumor growth at 400 mg/kg, po administered on day 0 to 13 except for day 3 and 10 measured after 14 days; format: functional, organism-based; settings: time 14.0 day
Summary of the method: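 Female BALB/c-background nude mice were implanted s.c. with 3 × 3 × 3 mm tumor fragments. At 100–300 mm3 tumor volume (day 0), groups of five were randomized and dosed orally at 400 mg/kg on days 0–13, skipping days 3 and 10. Caliper volume was (L×W2)/2, relative to day 0 (RTV). T/C% on day 14 = 100 × mean treated RTV / mean control RTV.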

[9] = Toxicity in nude mouse xenografted with human A549 cells assessed as change in body weight at 800 mg/kg, po administered on day 0 to 13 except for day 3 and 10 measured after 28 days (reference value: 14 %); format: organism-based; settings: in vivo, 672 h, time 28 day
[10] = […] toxicity in nude mouse xenografted with human A549 cells assessed as change in body weight at 800 mg/kg, po administered on day 0 to 13 except for day 3 and 10 measured after 28 days; format: organism-based; settings: in vivo, 672 h, time 28 day
[11] = Toxicity in nude mouse xenografted with human PC-3 cells assessed as change in body weight at 400 mg/kg, po administered on day 0 to 13 except for day 3 and 10 measured after 28 days (reference value: 17 %); format: organism-based; settings: in vivo, 672 h, time 28 day
[12] = molecular target: Dual specificity mitogen-activated protein kinase kinase 2 (Homo sapiens) (UniProt P36507); assay: Inhibition of MEK2 phosphorylation at Ser-217/221 residues in human A549 cells measured after 3 hrs by immunoblotting analysis; settings: dose <= 2.0 µM
Chain of Dual specificity mitogen-activated protein kinase kinase 2 (Homo sapiens) (P36507 whole entry): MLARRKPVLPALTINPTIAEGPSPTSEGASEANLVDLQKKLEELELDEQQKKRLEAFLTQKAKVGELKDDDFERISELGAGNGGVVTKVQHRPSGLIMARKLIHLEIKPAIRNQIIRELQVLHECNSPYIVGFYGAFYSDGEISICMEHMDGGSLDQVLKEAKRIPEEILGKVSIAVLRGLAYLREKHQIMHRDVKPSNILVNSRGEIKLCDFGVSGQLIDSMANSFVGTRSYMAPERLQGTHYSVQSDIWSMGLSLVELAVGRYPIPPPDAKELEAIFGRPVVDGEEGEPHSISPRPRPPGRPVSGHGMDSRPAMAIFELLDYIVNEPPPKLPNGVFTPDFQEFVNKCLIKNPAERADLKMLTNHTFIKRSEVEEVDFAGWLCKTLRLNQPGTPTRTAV

[13] = molecular target: Mitogen-activated protein kinase 3 (Homo sapiens) (UniProt P27361); assay: Inhibition of ERK1 phosphorylation at Thr-202/Tyr-204 residues in human A549 cells measured after 3 hrs by immunoblotting analysis; settings: dose <= 2.0 µM
Chain of Mitogen-activated protein kinase 3 (Homo sapiens) (P27361 whole entry): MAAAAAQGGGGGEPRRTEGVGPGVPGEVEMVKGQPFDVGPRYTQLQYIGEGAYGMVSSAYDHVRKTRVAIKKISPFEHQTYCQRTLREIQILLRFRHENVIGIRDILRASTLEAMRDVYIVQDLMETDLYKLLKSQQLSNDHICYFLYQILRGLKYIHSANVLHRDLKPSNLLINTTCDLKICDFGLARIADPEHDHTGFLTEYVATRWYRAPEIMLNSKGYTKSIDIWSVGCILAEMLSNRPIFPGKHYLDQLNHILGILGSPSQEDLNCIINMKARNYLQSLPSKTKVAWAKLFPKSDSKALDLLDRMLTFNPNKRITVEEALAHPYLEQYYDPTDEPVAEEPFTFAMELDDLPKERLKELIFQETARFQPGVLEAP

B16-F10 = assay: Antitumor activity against mouse B16-F10 cells implanted in BDF1 mouse assessed as tumor size relative to control (T/C) at 200 mg/kg, po administered daily measured after 14 days; settings: 336 h
A549 [14] = assay: Induction of cell cycle arrest in human A549 cells assessed as accumulation of cells at G1 phase at 10 uM incubated for 24 hrs by propidium iodide staining based flow cytometric analysis

GI50 (MCF7): 45.7 nM
GI50 (HCC 2998): 245 nM
GI50 (NCI-H23): 339 nM
GI50 (OVCAR-4): 182 nM
GI50 (OVCAR-8): 1050 nM
GI50 (MKN-7): 1320 nM
GI50 (PC-3): 38 nM
inhibition [4]: Dose-Dependent Effect
inhibition [5]: Dose-Dependent Effect
inhibition [6]: Dose-Dependent Effect
inhibition [12]: inactive
inhibition [13]: inactive
SMILES: FC(F)c1nc2ccccc2n1-c1nc(N2CCOCC2)nc(N2CCOCC2)n1 [ZSTK-474]
GI50 [1]: 93.3 nM
GI50 (SF-268): 646 nM
GI50 (SF-539): 347 nM
GI50 (DMS-273): 224 nM
GI50 (DMS-114): 295 nM
GI50 (LOX IMVI): 457 nM
GI50 (St-4): 1700 nM
Activity (OVCAR-3): Active
Activity (A549 [2]): inactive
inhibition (A549 [3]): inactive
Activity (A549 [7]): Dose-Dependent Effect
Activity (A549 [8]): Active
Activity [9]: Non-Toxic
Activity [10]: Non-Toxic
Activity [11]: 17%
T/C at 200 mg/kg (B16-F10): 7.1%
Activity (A549 [14]): Active
